Calls of active or inactive are those of the source. The rule behind the calls is not given here.
Experiments:
Staphylococcus aureus = test: Antibacterial activity against Staphylococcus aureus ATCC 6538 at <= 60 to 120 uM; format: functional
How it was run: (§1)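 Run in triplicate by the group's previously reported protocols. Compounds were tested up to 60–120 μM against bacteria and yeast, and up to 20 μM against non-small-cell lung A549 cells. Bacterial strains were S. aureus ATCC 6538, M. luteus NRRL B-287, E. coli NRRL B-3708 and S. enterica ATCC 10708. The yeast was S. cerevisiae ATCC 204508.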

[1] = system: Salmonella enterica subsp. enterica serovar Choleraesuis str. ATCC 10708; test: Antibacterial activity against Salmonella enterica ATCC 10708 at <= 60 to 120 uM; format: functional
How it was run: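 Run in triplicate against S. enterica ATCC 10708, a strain obtained from ATCC. Compounds were tested at concentrations up to ≤60−120 μM.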

Micrococcus luteus = test: Antibacterial activity against Micrococcus luteus NRRL B-287 at <= 60 to 120 uM; format: functional; how it was run: as §1
Escherichia coli = test: Antibacterial activity against Escherichia coli NRRL B-3708 at <= 60 to 120 uM; format: functional; how it was run: as §1
Saccharomyces cerevisiae = test: Antifungal activity against Saccharomyces cerevisiae ATCC 204508 at <= 60 to 120 uM; format: functional; how it was run: as §1
A549 = test: Cytotoxicity against human A549 cells at <= 20 uM; format: functional, cell-based; how it was run: as §1
Hippocampal neurone [2] = test: Neuroprotective activity against EtOH-induced cytotoxicity in Sprague-Dawley rat primary hippocampal neurons assessed as decrease in propidium iodide uptake at 0.01 to 0.1 uM after 48 hrs by fluorescence microscopic method; format: functional, cell-based
How it was run: (§2)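 Rat hippocampus-derived primary cell cultures were exposed for 48 h to 100 mM EtOH, with or without compound (0.01–1.0 μM, dose–response). A DMSO control was included. Damage was read as propidium iodide uptake into compromised cells.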

Hippocampal neurone [3] = test: Neuroprotective activity against EtOH-induced cytotoxicity in Sprague-Dawley rat primary hippocampal neurons assessed as decrease in propidium iodide uptake at 1 uM after 48 hrs by fluorescence microscopic method; format: functional, cell-based; how it was run: as §2
Hippocampal neurone [4] = test: Neuroprotective activity against EtOH-induced cytotoxicity in Sprague-Dawley rat primary hippocampal neurons assessed as decrease in propidium iodide uptake at 0.1 to 1 uM after 48 hrs by fluorescence microscopic method; format: functional, cell-based; how it was run: as §2
Hippocampal neurone [5] = test: Neuroprotective activity against EtOH-induced cytotoxicity in Sprague-Dawley rat primary hippocampal neurons assessed as decrease in propidium iodide uptake at 0.01 to 1 uM after 48 hrs by fluorescence microscopic method; format: functional, cell-based; how it was run: as §2

Structure (SMILES) | Activity (Staphylococcus aureus) | Activity [1] | Activity (Micrococcus luteus) | Activity (Escherichia coli) | Activity (Saccharomyces cerevisiae) | Activity (A549) | Activity (Hippocampal neurone [2]) | Activity (Hippocampal neurone [3]) | Activity (Hippocampal neurone [4]) | Activity (Hippocampal neurone [5])
N[C@H]1[C@H](Oc2ccccc2C(=O)NC(CO)CO)O[C@H](CO)[C@@H](O)[C@@H]1O | inactive | inactive | inactive | inactive | inactive | inactive | – | – | – | –
OC[C@@H]1COC(c2ccccc2O)=N1 | inactive | inactive | inactive | inactive | inactive | inactive | – | – | – | –
OC[C@@H]1COC(c2ccccc2O[C@@H]2O[C@H](CO)[C@@H](O)[C@H](O)[C@H]2O)=N1 | inactive | inactive | inactive | inactive | inactive | inactive | Active | inactive | – | –
NC(=O)[C@@H]1COC(c2ccccc2O)=N1 | inactive | inactive | inactive | inactive | inactive | inactive | – | – | – | –
NC(=O)[C@@H]1COC(c2ccccc2O[C@@H]2O[C@H](CO)[C@@H](O)[C@H](O)[C@H]2O)=N1 | inactive | inactive | inactive | inactive | inactive | inactive | inactive | – | Active | –
O=C(NC(CO)CO)c1ccccc1O[C@@H]1O[C@H](CO)[C@@H](O)[C@H](O)[C@H]1O | inactive | inactive | inactive | inactive | inactive | inactive | – | – | – | –
N[C@H]1[C@H](Oc2ccccc2C2=N[C@H](C(=O)N[C@@H](CO)C(=O)N[C@H](CCCN(O)C=O)C(=O)NCCC(=O)N[C@@H]3CCCN(O)C3=O)CO2)O[C@H](CO)[C@@H](O)[C@@H]1O | inactive | inactive | inactive | inactive | inactive | inactive | – | – | – | –
OC[C@H]1O[C@@H](OC[C@@H]2COC(c3ccccc3O)=N2)[C@H](O)[C@@H](O)[C@@H]1O | inactive | inactive | inactive | inactive | inactive | inactive | – | – | – | –
C[C@@H](CO)NC(=O)c1ccccc1O[C@@H]1O[C@H](CO)[C@@H](O)[C@H](O)[C@H]1O | inactive | inactive | inactive | inactive | inactive | inactive | – | – | – | –
C[C@@H](CO)NC(=O)c1ccccc1O[C@@H]1O[C@H](CO)[C@@H](O)[C@H](O)[C@H]1N | inactive | inactive | inactive | inactive | inactive | inactive | – | – | – | –
O=CN(O)CCC[C@@H](NC(=O)[C@H](CO)NC(=O)[C@@H]1COC(c2ccccc2O)=N1)C(=O)NCCC(=O)N[C@@H]1CCCN(O)C1=O | inactive | inactive | inactive | inactive | inactive | inactive | – | – | – | –
O=CN(O)CCC[C@@H](NC(=O)[C@H](CO)NC(=O)[C@@H]1COC(c2ccccc2O[C@@H]2O[C@H](CO)[C@@H](O)[C@H](O)[C@H]2O)=N1)C(=O)NCCC(=O)N[C@@H]1CCCN(O)C1=O | inactive | inactive | inactive | inactive | inactive | inactive | – | – | – | –
C[C@H](CO)NC(=O)c1ccccc1O[C@@H]1O[C@H](CO)[C@@H](O)[C@H](O)[C@H]1N | inactive | inactive | inactive | inactive | inactive | inactive | – | – | – | –
C[C@H](CO)NC(=O)c1ccccc1O[C@@H]1O[C@H](CO)[C@@H](O)[C@H](O)[C@H]1O | inactive | inactive | inactive | inactive | inactive | inactive | – | – | – | –
O=C(NC(CO)CO)c1ccccc1O | inactive | inactive | inactive | inactive | inactive | inactive | – | – | – | –
C[C@@H](CO)NC(=O)c1ccccc1O | inactive | inactive | inactive | inactive | inactive | inactive | – | – | – | –
N[C@H]1[C@H](Oc2ccccc2C2=N[C@H](CO)CO2)O[C@H](CO)[C@@H](O)[C@@H]1O | inactive | inactive | inactive | inactive | inactive | inactive | – | – | – | inactive
C[C@H](CO)NC(=O)c1ccccc1O | inactive | inactive | inactive | inactive | inactive | inactive | – | – | – | –

From ChEMBL document CHEMBL4004794, “Identification of Neuroprotective Spoxazomicin and Oxachelin Glycosides via Chemoenzymatic Glycosyl-Scanning” (J Nat Prod, 2017)
